High-throughput results deposited in PubChem BioAssay by several laboratories.
Mdm2 ligase inh: inhibitors of human Mdm2 E3 ubiquitin ligase; Q00987; cell-based MDM2 ubiquitination luciferase reporter, 2 h; 0 = plate control, 100 = twice control, blank-subtracted; signal enhancement, % at 5 µM; 210,000 tested, 0.11% active;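 active means signal enhancement of 30% or more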;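 further: luminescence tracks abundance of the self-degrading MDM2-luciferase fusion protein; higher signal means inhibition of MDM2 E3 ligase activity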
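Assay system: stable mammalian line carrying autodegrading MDM2–luciferase fusion reporter; Input: 2000 cells in each well; Compound dosing: single-point 5 µM; Schedule: 2 h compound exposure at 37 °C; Signal: SteadyLite luciferase luminescence after 15 min room-temperature reagent incubation; Evaluation: % luminescence enhancement versus blank-corrected plate control mean; Benchmarks: plate controls and plate blanks.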
14-3-3 Bad PPI: disrupts binding of bovine 14-3-3 zeta to phospho-Bad peptide | 220,000 tested, 0.71% active | TR-FRET 14-3-3zeta/Dy647-pBad peptide displacement, 1 h | inhibition, % at 21.7 µM;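 active means inhibition above about 70%, limit read from the data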
Target sequence (P63103 whole entry, looked up): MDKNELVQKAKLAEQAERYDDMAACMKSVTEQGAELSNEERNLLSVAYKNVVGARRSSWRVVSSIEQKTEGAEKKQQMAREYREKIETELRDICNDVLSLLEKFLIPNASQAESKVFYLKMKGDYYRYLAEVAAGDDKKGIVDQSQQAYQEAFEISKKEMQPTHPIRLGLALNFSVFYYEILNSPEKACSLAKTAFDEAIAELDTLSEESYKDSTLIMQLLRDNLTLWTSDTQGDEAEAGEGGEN
Hck-Nef inh: blocks Nef-activated human Hck kinase | P08631 | Recombinant Hck-YEEI plus Nef, Z-Lyte FRET kinase assay | inhibition, % at 20 µM | 220,000 tested, 0.68% active | AID 463187;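 active means Hck-Nef kinase inhibition above about 50%, limit read from the data; inactive means inhibition below that limit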
Wee1 stabilizer: blocks degradation of human Wee1 kinase. P30291. HeLa Luc-Wee1K328M stability, luciferase luminescence; 100% = proteasome inhibitor MG132 effect. reporter increase, % at 5 µM. 220,000 tested, 1.2% active;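 active means activation above the mean of all tested compounds plus 3 SD, set per screening run, cut at about 8.8% in these data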;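 further: cells exposed to compound for 20 h before luminescence read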
Tb hexokinase: T. brucei hexokinase 1 inhibition | recombinant TbHK1, G6PDH-coupled NADH A340 | AID 1430 | 220,000 tested, 0.11% active | inhibition, % at 10 µM;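 active means inhibition of 50% or more in the single-dose primary screen; inactive means inhibition below 50%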
Large screens that a line does not name were inactive; [ ] = another dose, or the depositor's remark. Shown are actives, neighbours in structure and some others; about 2.7% of the full set was active somewhere.

Cc1nc2ccc(F)cc2cc1C(=O)NCc1ccco1	none
CCOC(=O)C1CCN(CC(=O)c2c(C)[nH]c3ccccc23)CC1	none
C=CCn1c(SCC(=O)Nc2ccccc2OC)nnc1-c1ccccn1	14-3-3 Bad PPI 79.1
Cc1ccc(C(=O)COC(=O)c2ccccc2NC(=O)c2ccccc2)cc1[N+](=O)[O-]	none
Cc1ccc(C(=O)COC(=O)c2ccc(O)cc2)cc1	Wee1 stabilizer 10
O=C(CSc1ccc(Cl)cc1)NCc1ccco1	none
C/C=C/c1ccc(OCCn2cncn2)c(OC)c1	14-3-3 Bad PPI 83.7
Fc1ccc(-c2nc(-c3cccs3)no2)cc1	Wee1 stabilizer 15
Cc1ccc(Nc2nc3ccccc3c(=O)s2)cc1C	Wee1 stabilizer 10
Cc1ccc(S(=O)(=O)N2CCOCC2)cc1NC(=O)CN(C)C1CCS(=O)(=O)C1 (stereo not given)	Wee1 stabilizer 9.0 (no result: Mdm2 ligase inh)
CCCNc1nc(NCC)nc(OC)n1	none
COc1ccc(S(=O)(=O)N(CC(=O)NCC2CCCO2)c2ccccc2)cc1OC (stereo not given)	none
Cc1cc(=O)oc2cc(OCC(=O)Nc3nnc(C(C)C)s3)ccc12	none
O=C(CSc1nnc(-c2cccs2)n1-c1ccccc1)Nc1ccccc1	none
Cc1cccn2c(=O)c3cc(C(=O)NC(C)c4ccccc4)c(=N)n(CCCn4ccnc4)c3nc12 (stereo not given)	Hck-Nef inh active
N#Cc1ccccc1NC(=O)CSC1=Nc2ccccc2C2CC=NN12 (stereo not given)	Wee1 stabilizer 9.4
COC(=O)c1ccc(COc2ncnc3sccc23)cc1	none
Nc1nonc1NC(=O)CSc1ncccc1C(=O)O	Wee1 stabilizer 14
CCOC(=O)C1CCN(CC(=O)c2c(C)[nH]c3cc(C)ccc23)CC1	Wee1 stabilizer 10
CCN(CC)c1ccc(NC(=O)CCCCCN2C(=O)c3ccccc3C2=O)cc1	Wee1 stabilizer 11.4
O=C(N/N=C\C=C\c1ccc2c(c1)OCO2)C1COc2ccccc2O1 (stereo not given)	Wee1 stabilizer 9.3
O=C(c1ccc(-c2ccc([N+](=O)[O-])cc2Cl)o1)N1CCOCC1	Wee1 stabilizer 11
C1CCC(n2nnnc2CN2CCCC2)CC1	none
CCc1nc(Nc2ccc3c(c2)OCCO3)c2oc3ccccc3c2n1	14-3-3 Bad PPI 86 (no result: Mdm2 ligase inh)
CC(NC(=O)OC(C)(C)C)C(=O)Oc1ccc2ccc(=O)oc2c1 (stereo not given)	Hck-Nef inh 74
O=C(c1ccc2nc(-c3ccco3)c(-c3ccco3)nc2c1)N1CCN(c2ccccc2)CC1	none
CC(C)N1C(=O)CCN(C=O)c2ccccc21	none
O=C1NN(c2ccccc2)C(=O)/C1=C/c1cccs1	none
CCOC(=O)C1CCCCN1Cc1cc(OC)ccc1OC (stereo not given)	14-3-3 Bad PPI 90.7 (no result: Mdm2 ligase inh)
CC(C)CCn1c(SCC(=O)OCn2nnc3ccccc3c2=O)nc2ccccc2c1=O	none
Cc1cccc(OCCC(=O)NCC(c2ccco2)N2CCCCC2)c1 (stereo not given)	none
Cc1nc2c(C)cccc2cc1C(=O)N/N=C/c1ccc(C(=O)O)cc1	14-3-3 Bad PPI 87.4
CC(=O)Nc1ccc(S(=O)(=O)NCc2ccc(C(=O)NCc3ccc4c(c3)OCO4)cc2)cc1	none
O=C(CSCc1ccccc1)N1CCN(c2ccccc2)CC1	Wee1 stabilizer 9.0
N=c1c(C(=O)NC2CCCC2)cc2c(=O)n3ccccc3nc2n1C1CCCC1	Hck-Nef inh 122 (not shown: 14-3-3 Bad PPI)
COC(=O)c1cc(OC)c(OC)cc1NC(=O)c1c(C)noc1C	none (no result: Mdm2 ligase inh, 14-3-3 Bad PPI)
CCOc1cccc2c1OC1(C)CC2NC(=O)N1Cc1ccccc1 (stereo not given)	none
CC(=O)Nc1ccc(S(=O)(=O)NCc2ccc(C(=O)NCc3ccc(Cl)cc3)cc2)cc1	14-3-3 Bad PPI 74.4
CCn1c(=O)c2cc(C(=O)N3CCN(C)CC3)sc2c2ccccc21	none
COC(=O)C1=C(COc2ccccc2)NC(=O)NC1c1ccc(Br)cc1 (stereo not given)	none (no result: Mdm2 ligase inh)
CCN(CC)S(=O)(=O)c1ccc(OC)c(NC(=S)Nc2cccc(C)c2C)c1	none
